From PubChem BioAssay
PKD1 inh: blocks activity of human protein kinase D1; PKD1 kinase fluorescence polarization assay; inhibition, % (no concentration beside the values); 200,000 compounds, 0.056% hits; AID 797; in the data active means inhibition above about 50%
ROMK primary: modulates human ROMK potassium channel activity; B-score at 10 µM; Tet-inducible ROMK, thallium flux fluorescence; actives lie on both sides; 130,000 compounds, 2% hits; P48048;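 active means signal ratio slope over the read window, or its plate-corrected B-score, at least 3 SD from the plate mean, either direction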;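 further: B-score of the F/F0 ratio slope over 7 to 12 s after thallium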
Mdm2 ligase inh: Mdm2 E3 ligase (human) inhibition; cell-based MDM2 ubiquitination luciferase reporter, 2 h; 0 = plate control, 100 = twice control, blank-subtracted; signal enhancement, % at 5 µM; 210,000 compounds, 0.11% hits; AID 1230;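 active means signal enhancement of 30% or more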;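 further: luminescence tracks abundance of the self-degrading MDM2-luciferase fusion protein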
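Assay system: stable mammalian line carrying autodegrading MDM2–luciferase fusion reporter; amount: 2000 cells seeded into each well; buffer or medium: DMEM; benchmarks: plate control and blank wells; signal: luciferase luminescence; timing: 2 h compound exposure at 37 °C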
Cl transport mod: KCC2 (human) Cl- transport modulation; Q9H2X9; KCC2 cells, thallium flux FluoZin-2 fluorescence; B-score of Tl+ flux slope (higher = more flux/activation; lower = inhibition) at 10 µM; 190,000 compounds, 2.2% hits; AID 1456;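 active means thallium flux slope and its plate-corrected score both differing from the plate sample mean at a set confidence after two filtering rounds, in either direction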;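 further: slope of fluorescence scaled to starting intensity during 10 to 20 s after thallium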
Target sequence (Q9H2X9 whole entry, looked up): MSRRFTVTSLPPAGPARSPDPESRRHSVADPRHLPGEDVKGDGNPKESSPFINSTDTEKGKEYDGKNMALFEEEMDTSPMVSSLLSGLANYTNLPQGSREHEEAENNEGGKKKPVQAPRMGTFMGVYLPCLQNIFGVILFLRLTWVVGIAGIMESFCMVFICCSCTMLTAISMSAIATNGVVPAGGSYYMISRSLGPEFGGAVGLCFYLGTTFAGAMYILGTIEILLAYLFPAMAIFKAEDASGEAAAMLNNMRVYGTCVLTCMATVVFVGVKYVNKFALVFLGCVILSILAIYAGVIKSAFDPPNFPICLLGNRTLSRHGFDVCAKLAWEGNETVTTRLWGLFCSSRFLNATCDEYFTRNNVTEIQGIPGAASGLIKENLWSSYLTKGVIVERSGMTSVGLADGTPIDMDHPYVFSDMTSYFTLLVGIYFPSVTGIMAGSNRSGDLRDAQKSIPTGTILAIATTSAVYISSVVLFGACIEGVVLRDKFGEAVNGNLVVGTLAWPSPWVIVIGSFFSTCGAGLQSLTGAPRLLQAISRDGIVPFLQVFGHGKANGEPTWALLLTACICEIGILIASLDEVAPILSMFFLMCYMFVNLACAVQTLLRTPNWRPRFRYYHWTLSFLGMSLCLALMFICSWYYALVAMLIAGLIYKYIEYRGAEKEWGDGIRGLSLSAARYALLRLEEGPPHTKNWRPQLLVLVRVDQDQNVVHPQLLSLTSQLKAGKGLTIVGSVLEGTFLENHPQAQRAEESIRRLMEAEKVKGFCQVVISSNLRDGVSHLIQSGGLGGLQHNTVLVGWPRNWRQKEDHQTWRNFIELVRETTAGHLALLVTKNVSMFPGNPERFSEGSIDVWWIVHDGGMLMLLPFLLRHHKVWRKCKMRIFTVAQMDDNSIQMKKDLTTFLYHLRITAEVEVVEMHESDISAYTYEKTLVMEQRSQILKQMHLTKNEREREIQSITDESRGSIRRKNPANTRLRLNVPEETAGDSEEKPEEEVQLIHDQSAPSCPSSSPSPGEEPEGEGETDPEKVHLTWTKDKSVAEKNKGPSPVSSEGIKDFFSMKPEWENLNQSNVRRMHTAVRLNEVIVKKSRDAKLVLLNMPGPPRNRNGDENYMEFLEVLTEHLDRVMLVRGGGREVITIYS
p97 ATPase inh: inhibitors of human p97 ATPase. P55072. inhibition, % at 8 µM. 220,000 compounds, 0.42% hits. recombinant p97 ATPase, Kinase-Glo ATP luminescence, 3 h; in the data active means inhibition above about 15%
DTT redox prof: compounds producing H2O2 with reducing agent – biochemical, NIH compound library profiling, artefact control for MLSCN library redox annotation, primary screen | AID 878 | activation, % at 10 µM | DTT-dependent redox cycling H2O2, phenol red/HRP absorbance; 100% = 100 µM peroxide control, 0% = buffer | 200,000 compounds, 0.03% hits;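 active means activation of at least 50% relative to the plate's high and low controls in the primary single-dose screen; inactive means activation below 50%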;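 further: compound incubated with DTT at 0.8 mM final as the reducing agent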
Of the large screens only hits and unclear results are named; the others gave an inactive call. Shown are actives, neighbours in structure and some others; about 3.4% of the full set was active somewhere.

CCOC(=O)N1CCN(C(=O)c2cc(COc3ccc4ncccc4c3)on2)CC1	none
O=C1NC(=S)/C(=C\c2ccc(-c3ccccc3Cl)o2)S1	Cl transport mod 25.4
O=C(NC(=S)N1CCN(c2nc(-c3ccccc3)cs2)CC1)c1cncc(Br)c1	ROMK primary 4.82, Cl transport mod 70.2
Cc1cccc(C(=O)NC(=S)NNC(=O)COc2c(C)cccc2C)c1	ROMK primary 2.69, Cl transport mod 36.8
O=C(/C=C/c1ccc(N2CCC(c3ccccc3)=N2)cc1)c1ccccc1	ROMK primary -4.36
O=S(=O)(N/N=C1/CCCc2ccccc21)c1ccc(Br)cc1	ROMK primary -3.7
O=C(Cc1ccccc1)Nc1nc(=O)c2ccccc2s1	Cl transport mod 4.12 (no result: ROMK primary)
O=C(Nc1c(Cl)cccc1Cl)c1cc(=O)n(Cc2ccccc2)c(=O)[nH]1	none (no result: ROMK primary)
Cc1ccc(-n2c(C)cc(C=C3C(=O)CC(C)(C)CC3=O)c2C)cc1	Mdm2 ligase inh 57.4
COc1ccc(NS(=O)(=O)c2ccc(NC(=O)c3ccc(CN4CCOCC4)cc3)cc2)cc1	none
NS(=O)(=O)c1ccc(NC(=S)NC(=O)c2ccc(-c3ccccc3)cc2)cc1	none (no result: ROMK primary)
COC(=O)C1=NN(C(=O)c2cccc(Br)c2)C(O)(c2ccc(Cl)cc2)C1 (centres undefined)	Cl transport mod 92.3
Cc1cc(C)nc(NC(=O)CSc2ccccn2)n1	none
COc1ccc(OCC(=O)N/N=C(\C)CC(=O)Nc2cccc([N+](=O)[O-])c2)cc1	Mdm2 ligase inh 32.1 (no result: Cl transport mod)
C/C(=N\NC(=S)Nc1ccc(F)cc1)c1ccc2c(c1)OCCO2	Cl transport mod 48 (no result: ROMK primary)
Clc1ccccc1/C=N/NC1=Nc2cccc3cccc1c23	Mdm2 ligase inh 346.3 (no result: ROMK primary)
COC(=O)[C@@H]1C[C@@H]2CC[C@@H](O)C[C@@H]2N1Cc1ccc(Cl)cc1	none (no result: PKD1 inh, ROMK primary, p97 ATPase inh, DTT redox prof)
C=CCn1c(O)c(N=NC(=O)OC(C)(C)C)c2ccccc21	Cl transport mod 17.4 (no result: ROMK primary)
CCSc1nnnn1-c1ccccc1	none
COc1cc2[nH]c(=S)n(C3CC3)c(=O)c2cc1OC	none
O=C(Cc1cccs1)N1CCN(S(=O)(=O)c2ccc(F)cc2)CC1	none
CCn1c(=S)[nH]c2cc(C(=O)OC)ccc2c1=O	Cl transport mod 9.25
CC1CN(S(=O)(=O)c2ccc(C(=O)Nc3nnc(-c4ccc5c(c4)CCCC5)o3)cc2)CC(C)O1 (centres undefined)	Cl transport mod 7.9 (no result: ROMK primary)
COCCN(Cc1cc2ccccc2[nH]c1=O)C(=O)c1ccccc1OC	none (no result: ROMK primary)
CC1(C)CC(NC(=S)NCc2ccc3c(c2)OCO3)CC(C)(C)N1	none
Cn1cccc1C(=O)NC(=O)COC(=O)c1cc(S(=O)(=O)N2CCCCC2)ccc1Cl	PKD1 inh 91.4 (no result: ROMK primary)
CN(C(=O)c1cccc(COc2ccc(Cl)cc2Cl)c1)c1ccccc1	Mdm2 ligase inh 45.7
O=C(OCc1nc2ccc(Cl)cc2n1CCO)c1ccccc1C(=O)c1ccccc1	none
C/C(=N\NC(=O)c1cccc(Cl)c1)c1cccc(NC(=O)c2ccco2)c1	none (no result: ROMK primary)
COc1ccc(N2CCN(C(=O)CCNC(=O)c3ccccc3)CC2)cc1	none
Cc1ccc(Nc2nc(Cl)nc(N(C)C#N)n2)cc1	p97 ATPase inh 21.2 (no result: ROMK primary)
CC(C)CSC1=NSC2=NC(=O)/C(=C\c3ccccc3)C(=N)N12	ROMK primary 1.84, Cl transport mod 139
Cc1ccc(-c2csc(NC(=O)CSc3nc(C)cc(=O)[nH]3)n2)cc1	Cl transport mod -4.25
Cn1c(Cn2c(=O)sc3ccccc32)nnc1SCC(=O)NCc1ccc(F)cc1	none (no result: ROMK primary)
Cc1ccc(N=Nc2ccc(O)c3ncccc23)cc1	Cl transport mod 11.2
CC1C=CCC2C(=O)N(c3ccc(OC(=O)c4cccs4)cc3)C(=O)C12 (centres undefined)	none
CC(C)OC(=O)c1c2nc3ccccc3nc2n2c1[nH]c(=O)c1ccccc12	Cl transport mod 125
O=C(O)c1cccc(N2CCCC2=O)c1	none
